Gli-Sufu block: Gli-Sufu pathway antagonism | 0.74% of 340,000 active | AID 588413 | Sufu-KO-LIGHT fibroblasts, Gli luciferase reporter luminescence | inhibition, % at 5 µM;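 active = inhibition above about 55%, limit read from the data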;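 note: 0% = DMSO-treated cells and 100% = wells with medium but no cells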
UPR CHOP act: activators of apoptotic arm of unfolded protein response (CHOP) | 0.34% of 330,000 active | AID 449763 | activation, % at 10 µM | CHO-CHOP luciferase reporter, UPR activation, luminescence; percent of tunicamycin response over DMSO baseline;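 active = at 10 µM dose, activation of 40% or more, normalized to positive control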;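 note: 100% = tunicamycin at 10 µg/mL and 0% = DMSO alone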
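Material: CHO-CHOP cells, stable luciferase reporter of PERK-eIF2a-CHOP signalling; quantity: 500 reporter cells seeded per well; buffer or medium: F12 medium containing 10% fetal bovine serum; compound: one dose, 10 µM in 0.5% DMSO; incubation: 6 h compound treatment, 37 °C; measured by: Steady-Glo luciferase luminescence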
Jurkat NFkB inh: inhibitors of the PMA/ionomycin-induced NF-kB reporter in Jurkat cells; PMA/ionomycin-induced NF-kB luciferase reporter, luminescence; inhibition, % at 4 µM; 0.53% of 330,000 active; in the data active = inhibition above about 50%
UPR XBP1 act: adaptive UPR (XBP1) activation; activation, % at 20 µM; 0.33% of 330,000 active; CHO-XBP1 luciferase reporter, IRE1-XBP1 UPR activation, luminescence; percent of tunicamycin response, DMSO as zero;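 active = versus positive control, 20 µM dose yields 30% or more activation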;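 note: 100% = tunicamycin at 10 µg/mL and 0% = DMSO only wells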
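Assay system: CHO-XBP1 luciferase reporter cells; Schedule: 6 h treatment, 37 °C; Detection: glow luminescence from Steady-Glo reagent; Benchmarks: high control tunicamycin 10 µg/mL final, low control DMSO vehicle only.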
697 NFkB inh: lowers PMA/ionomycin-induced NF-kB signal in 697 B cells | 697 B-cell NF-kB luciferase reporter, 16 h | 0.33% of 330,000 active | inhibition, % at 4 µM; in the data active = inhibition above about 35%
CHOP inh: blocks CHOP induction under ER stress. CHO-K1 CHOP-promoter luciferase, tunicamycin-induced, 15-18 h. 3.8% of 220,000 active. inhibition, % at 10 µM;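 active = compounds that reduced the stress-induced luciferase reporter signal by more than about 70% of percent inhibition, limit read from the data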;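 note: 0% = tunicamycin plus vehicle and 100% = wells without tunicamycin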
697 NFkB conf: inhibitors of the PMA/ionomycin-induced NF-kB reporter in 697 B cells, retest | shares compounds with 697 NFkB inh | 697 B-cell NF-kB luciferase, 16 h | inhibition, % at 4 µM | 35% of 2,000 active; in the data active = inhibition mostly above about 28%, no sharp cut-off; inactive = mostly below about 22%
* hit, by the source's call. Rows were chosen to be rich in hits. Some 3.9% of all compounds tested hit in one or more screens of this group.

For C#CCOCCOCCOCCNc1nc(N2CCN(C(=O)CCCCCCCCCCNC(=O)[C@H](CCCCN)n3cc(C)nn3)CC2)nc(N2CCN(C(=O)CCCCCCCCCCNC(=O)[C@@H]([C@H](C)O)n3cc(C)nn3)CC2)n1 the results were Gli-Sufu block 9, UPR CHOP act 0, Jurkat NFkB inh 10, UPR XBP1 act 3 and 697 NFkB inh -4.
Cn1nc(-c2ccc(Cl)cc2)nc2c(=O)n(C)c(=O)nc1-2 was read as UPR CHOP act -9, Jurkat NFkB inh 28, UPR XBP1 act -4, 697 NFkB inh -316 and 697 NFkB conf -293.
Cc1ccc(C(=O)COC(=O)c2cccc([N+](=O)[O-])c2)s1 was read as Gli-Sufu block -14, UPR CHOP act 3, Jurkat NFkB inh 9, UPR XBP1 act 3 and 697 NFkB inh -4.
`CC1CCc2c(sc(NC(=O)CCC(=O)O)c2C(=O)NC2CC2)C1` (stereo not drawn) gave Gli-Sufu block 0, UPR CHOP act 1, Jurkat NFkB inh 1, UPR XBP1 act 1 and 697 NFkB inh -18.
Screening O=C1CCCc2c1[nH]c1ccc(CN3CCCCC3)cc21 returned Gli-Sufu block 12, UPR CHOP act -2, Jurkat NFkB inh -15, UPR XBP1 act 0, 697 NFkB inh 38*, CHOP inh -9 and 697 NFkB conf 29*.
For C=C(C)COc1ccc(-c2nc(N)ncc2Oc2ccc(OC)cc2)c(O)c1 the results were Gli-Sufu block -7, UPR CHOP act 2, Jurkat NFkB inh 2, UPR XBP1 act 2, 697 NFkB inh 9 and CHOP inh 67.
For Cc1cc(NS(=O)(=O)c2c(C)[nH]c(=O)[nH]c2=O)ccc1Br the results were Gli-Sufu block 5, UPR CHOP act 0, Jurkat NFkB inh 12, UPR XBP1 act -5 and 697 NFkB inh 3.
For O=C(CCCN1C(=O)/C(=C/c2ccccc2Cl)SC1=S)NNC(=O)c1ccncc1 the results were Gli-Sufu block 6, UPR CHOP act -3, Jurkat NFkB inh 17, UPR XBP1 act -7, 697 NFkB inh 48*, CHOP inh 67 and 697 NFkB conf 56*.
Screening CCOC(=O)CN(C(=O)c1snc(C(N)=O)c1N)C(C(=O)NC1CCCCC1)c1ccc(F)cc1 (stereo not drawn) returned Gli-Sufu block 0, UPR CHOP act -1, Jurkat NFkB inh -3, UPR XBP1 act -3 and 697 NFkB inh 14.
Cc1c(/N=C(\[O-])Nc2ccc(Br)cc2)sn[n+]1C was read as Gli-Sufu block -77, UPR CHOP act 0, Jurkat NFkB inh -86, UPR XBP1 act -3, 697 NFkB inh -274, CHOP inh 7 and 697 NFkB conf -264.
Screening COc1ccccc1NC(=O)CNC(=O)Cn1c(C)cc2ccccc2c1=O returned Gli-Sufu block -9, UPR CHOP act 0, Jurkat NFkB inh -4, UPR XBP1 act -3 and 697 NFkB inh 6.
Cc1ccc(CSc2nnc(SCC(=O)N/N=C/C=C/c3ccccc3[N+](=O)[O-])s2)cc1 was read as Gli-Sufu block 9, UPR CHOP act 4, Jurkat NFkB inh -7, UPR XBP1 act -1, 697 NFkB inh 66*, CHOP inh 38 and 697 NFkB conf 55*.
For CC(C)(CSc1ncccn1)NS(=O)(=O)c1ccccc1 the results were Gli-Sufu block 0, UPR CHOP act -1, Jurkat NFkB inh 3, UPR XBP1 act -1, 697 NFkB inh 39*, CHOP inh 2 and 697 NFkB conf 6.
Screening CCOc1ccc(NC(=O)COC(=O)CC2CC3CCC2C3)cc1 (stereo not drawn) returned Gli-Sufu block -2, UPR CHOP act 1, Jurkat NFkB inh 1, UPR XBP1 act 0 and 697 NFkB inh 8.
For COc1ccc(-c2cc(C(=O)N/N=C/c3sccc3C)c3ccccc3n2)c(OC)c1 the results were Gli-Sufu block 4, UPR CHOP act 0, Jurkat NFkB inh -23, UPR XBP1 act -1, 697 NFkB inh -275, CHOP inh 39 and 697 NFkB conf -21.
Screening O=C(NCc1cccnc1)c1nc(-c2ccccc2)n(-c2ccccc2)n1 returned Gli-Sufu block 1, UPR CHOP act 0, Jurkat NFkB inh 26, UPR XBP1 act -2 and 697 NFkB inh -9.
For COc1ccc(S(=O)(=O)N2CCCCC2)cc1NC(=O)c1cnc(C)cn1 the results were Gli-Sufu block 6, UPR CHOP act 0, Jurkat NFkB inh -10, UPR XBP1 act -2 and 697 NFkB inh 14.
`COc1ccc(S(=O)(=O)N2CCC3(CC2)OCCN3S(=O)(=O)c2ccc(C)cc2)cc1OC` gave Gli-Sufu block 23, UPR CHOP act 2, Jurkat NFkB inh 19, UPR XBP1 act 0 and 697 NFkB inh -1.
`O=C(Nc1ccc(-c2noc(-c3cccs3)n2)cc1)c1cccnc1` gave Gli-Sufu block -74, UPR CHOP act 2, Jurkat NFkB inh -101, UPR XBP1 act 3, 697 NFkB inh -289, CHOP inh 36 and 697 NFkB conf -280.
For CCCn1c(SCCc2ccccc2)nc2c1c(=O)[nH]c(=O)n2C the results were Gli-Sufu block 10, UPR CHOP act 1, Jurkat NFkB inh -23, UPR XBP1 act 7, 697 NFkB inh -11 and CHOP inh 6.
`O=C(c1ccco1)N1CCN(C(=O)c2ccccc2OCc2ccccc2)CC1` gave Gli-Sufu block -11, UPR CHOP act 0, Jurkat NFkB inh 8, UPR XBP1 act -3 and 697 NFkB inh 15.
Screening CCOc1ccccc1OCCN1CCC(Cc2ccccc2)CC1 returned Gli-Sufu block 9, UPR CHOP act 0, Jurkat NFkB inh 3, UPR XBP1 act 2, 697 NFkB inh 23 and CHOP inh 26.
Cc1ccc(N2C(=O)c3cccc4c(N5CCN(C)CC5)ccc(c34)C2=O)c2cccnc12 was read as Gli-Sufu block 12, UPR CHOP act 0, Jurkat NFkB inh 33, UPR XBP1 act 3, 697 NFkB inh -17 and CHOP inh 37.
`COc1ccc(-c2noc(N3CCC(C(=O)Nc4cccc(OC)c4)CC3)n2)cc1` gave Gli-Sufu block -13, UPR CHOP act 0, Jurkat NFkB inh 20, UPR XBP1 act -2, 697 NFkB inh 42* and 697 NFkB conf 34*.
COc1ccc(CNC(=O)C(=O)NCCCn2ccnc2)cc1 was read as Gli-Sufu block 0, UPR CHOP act 0, Jurkat NFkB inh 0, UPR XBP1 act -4, 697 NFkB inh 38*, CHOP inh 9 and 697 NFkB conf 20.
Screening CC(Oc1ccc(Cl)cc1)C(=O)Nc1ccccc1N1CCOCC1 (stereo not drawn) returned Gli-Sufu block 10, UPR CHOP act 1, Jurkat NFkB inh 11, UPR XBP1 act -5 and 697 NFkB inh 17.
`COc1ccc2oc(C(=O)Nc3ccc(N4CCOCC4)cc3)c(C)c2c1` gave Gli-Sufu block 16, UPR CHOP act -1, Jurkat NFkB inh -3, UPR XBP1 act -1 and 697 NFkB inh -10.

Assay outcomes from PubChem BioAssay.
